ChEMBL document CHEMBL1811911, “Synthesis and antidepressant-like activity evaluation of sulphonamides and sulphonyl-hydrazones” (Bioorg Med Chem, 2011)
Activity calls are given as the source filed them. The rule behind the calls is not given here.

How the values were obtained:
Mus musculus [1] = test: Antidepressant activity in Swiss mouse assessed as reduction of immobility duration at 6 to 10 mg/kg, ip administered 30 mins prior test measured during last 4 mins of 6 mins observation period by forced-swimming test relative to control; format: functional, organism-based
Mus musculus [2] = test: Toxicity in Swiss mouse assessed as number of rearing at 10 mg/kg, ip administered 30 mins prior test measured during last 4 mins of 6 mins observation period by forced-swimming test by locomotory test (reference value: 39.45 +/- 6.21); format: organism-based; set-up: dose 10 mg/kg, route intraperitoneal; details: in vivo
Mus musculus [3] = test: Antidepressant activity in Swiss mouse assessed as reduction of immobility duration at 6 to 10 mg/kg, ip measured after 6 mins by tail suspension test relative to control; format: functional; set-up: scale not given: the % may be the effect or the level left; details: dose mg/kg 6-10; route intraperitoneal
Outline: (§1)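 Tail suspension test (Steru method) in male adult Swiss mice (25–35 g), compound given ip acutely, vehicle 0.9% NaCl. Mice, isolated acoustically and visually, hung 50 cm above the floor by adhesive tape about 1 cm from tail tip; total immobility time recorded. Percent reduction = [(A−B)/A]×100, A control and B treated immobility.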

Mus musculus [4] = test: Antidepressant activity in Swiss mouse assessed as immobility duration at 10 mg/kg, ip administered 30 mins prior test measured during last 4 mins of 6 mins observation period by forced-swimming test (reference value: 166 +/- 12.23 to 218.54 +/- 8.11 Secs); format: functional; details: route intraperitoneal
Mus musculus [5] = test: Antidepressant activity in Swiss mouse assessed as reduction of immobility duration at 10 mg/kg, ip administered 30 mins prior test measured during last 4 mins of 6 mins observation period by forced-swimming test relative to control; format: functional; set-up: scale not given: the % may be the effect or the level left; details: route intraperitoneal
Mus musculus [6] = test: Toxicity in Swiss mouse assessed as number of squares crossed at 10 mg/kg, ip administered 30 mins proir test measured during last 4 mins of 6 mins incubation by forced-swimming test by locomotory test (reference value: 96.63 +/- 5.32); format: organism-based; set-up: dose 10 mg/kg, route intraperitoneal; details: in vivo
Mus musculus [7] = test: Antidepressant activity in Swiss mouse assessed as reduction of immobility duration at 10 mg/kg, ip measured after 6 mins by tail suspension test relative to control; format: functional; set-up: scale not given: the % may be the effect or the level left; details: route intraperitoneal; outline: as §1
Mus musculus [8] = test: Antidepressant activity in Swiss mouse assessed as reduction of immobility duration at 10 mg/kg, ip administered 30 mins prior test measured during last 4 mins of 6 mins observation period by forced-swimming test (reference value: 0 %); format: functional; set-up: scale not given: the % may be the effect or the level left; details: route intraperitoneal
Mus musculus [9] = test: Antidepressant activity in Swiss mouse assessed as reduction of immobility duration at 3 mg/kg, ip administered 30 mins prior test measured during last 4 mins of 6 mins observation period by forced-swimming test relative to control; format: functional, organism-based; set-up: dose 3 mg/kg
Mus musculus [10] = test: Antidepressant activity in Swiss mouse assessed as reduction of immobility duration at 30 to 60 mg/kg, ip administered 30 mins prior test measured during last 4 mins of 6 mins observation period by forced-swimming test relative to control; format: functional, organism-based
Mus musculus [11] = test: Antidepressant activity in Swiss mouse assessed as reduction of immobility duration at 60 mg/kg, ip administered 30 mins prior test measured during last 4 mins of 6 mins observation period by forced-swimming test (reference value: 0 %); format: functional; set-up: scale not given: the % may be the effect or the level left; details: route intraperitoneal
Mus musculus [12] = test: Antidepressant activity in Swiss mouse assessed as immobility duration at 60 mg/kg, ip administered 30 mins prior test measured during last 4 mins of 6 mins observation period by forced-swimming test (reference value: 166 +/- 12.23 to 218.54 +/- 8.11 Secs); format: functional; details: route intraperitoneal
Mus musculus [13] = test: Toxicity in Swiss mouse assessed as number of rearing at 60 mg/kg, ip administered 30 mins prior test measured during last 4 mins of 6 mins observation period by forced-swimming test by locomotory test (reference value: 39.45 +/- 6.21); format: organism-based; set-up: dose 60 mg/kg, route intraperitoneal; details: in vivo
Mus musculus [14] = test: Antidepressant activity in Swiss mouse assessed as reduction of immobility duration at 60 mg/kg, ip administered 30 mins prior test measured during last 4 mins of 6 mins observation period by forced-swimming test relative to control; format: functional; set-up: scale not given: the % may be the effect or the level left
Mus musculus [15] = test: Antidepressant activity in Swiss mouse assessed as reduction of immobility duration at 30 to 60 mg/kg, ip measured after 6 mins by tail suspension test relative to control; format: functional; set-up: scale not given: the % may be the effect or the level left; details: dose mg/kg 30-60; route intraperitoneal; outline: as §1
Mus musculus [16] = test: Toxicity in Swiss mouse assessed as number of squares crossed at 60 mg/kg, ip administered 30 mins proir test measured during last 5 mins of 6 mins incubation by open-field test (reference value: 96.63 +/- 5.32); details: in vivo
Mus musculus [17] = test: Antidepressant activity in Swiss mouse assessed as reduction of immobility duration at 10 to 60 mg/kg, ip administered 30 mins prior test measured during last 4 mins of 6 mins observation period by forced-swimming test relative to control; format: functional
Mus musculus [18] = test: Antidepressant activity in Swiss mouse assessed as immobility duration at 20 mg/kg, ip administered 30 mins prior test measured during last 4 mins of 6 mins observation period by forced-swimming test (reference value: 166 +/- 12.23 to 218.54 +/- 8.11 Secs); format: functional; details: route intraperitoneal
Outline: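 Male adult Swiss mice (25–35 g), group-housed under 12 h light (07:00–19:00) at 23 °C. Single ip dose, vehicle 0.9% NaCl, acute pre-treatment. Porsolt forced swim: individual cylinders (20 cm diameter) with 20 cm water at 24 °C, 6 min swim; immobility scored manually over last 4 min. %IM = (A−B)/A×100 versus vehicle group; N = 8–10 mice; ANOVA with Dunnett's test.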

Mus musculus [19] = test: Antidepressant activity in Swiss mouse assessed as reduction of immobility duration at 10 to 60 mg/kg, ip measured after 6 mins by tail suspension test relative to control; format: functional; set-up: scale not given: the % may be the effect or the level left; details: dose mg/kg 10-60; route intraperitoneal; outline: as §1
Mus musculus [20] = test: Toxicity in Swiss mouse assessed as number of rearing at 30 mg/kg, ip administered 30 mins prior test measured during last 4 mins of 6 mins observation period by forced-swimming test by locomotory test (reference value: 39.45 +/- 6.21); format: organism-based; set-up: dose 30 mg/kg, route intraperitoneal; details: in vivo
Mus musculus [21] = test: Toxicity in Swiss mouse assessed as number of squares crossed at 30 mg/kg, ip administered 30 mins proir test measured during last 5 mins of 6 mins incubation by open-field test (reference value: 96.63 +/- 5.32); details: in vivo
Mus musculus [22] = test: Antidepressant activity in Swiss mouse assessed as reduction of immobility duration at 6 to 30 mg/kg, ip administered 30 mins prior test measured during last 4 mins of 6 mins observation period by forced-swimming test relative to control; format: functional; set-up: scale not given: the % may be the effect or the level left; details: dose mg/kg 6-30; route intraperitoneal
Mus musculus [23] = test: Antidepressant activity in Swiss mouse assessed as reduction of immobility duration at 30 mg/kg, ip administered 30 mins prior test measured during last 4 mins of 6 mins observation period by forced-swimming test (reference value: 0 %); format: functional; set-up: scale not given: the % may be the effect or the level left; details: route intraperitoneal
Mus musculus [24] = test: Antidepressant activity in Swiss mouse assessed as reduction of immobility duration at 6 to 30 mg/kg, ip measured after 6 mins by tail suspension test relative to control; format: functional; set-up: scale not given: the % may be the effect or the level left; details: dose mg/kg 6-30; route intraperitoneal; outline: as §1
Mus musculus [25] = test: Antidepressant activity in Swiss mouse assessed as immobility duration at 30 mg/kg, ip administered 30 mins prior test measured during last 4 mins of 6 mins observation period by forced-swimming test (reference value: 166 +/- 12.23 to 218.54 +/- 8.11 Secs); format: functional; details: route intraperitoneal

| SMILES | Activity (Mus musculus [2]) | Activity (Mus musculus [3]) [%] | Time (Mus musculus [4]) [s] | Activity (Mus musculus [5]) [%] | Activity (Mus musculus [6]) | Activity (Mus musculus [8]) [%] | other results |
| --- | --- | --- | --- | --- | --- | --- | --- |
| Cc1ccc(/C=N/NS(=O)(=O)c2ccc(N3C(=O)C4C5C=CC(C)(O5)C4C3=O)cc2)cc1 (centres undefined) | 43 | 55.05 | 83 | 62.83 | 92.74 |  | Activity (Mus musculus [1]): Active |
| COc1cc(/C=N/NS(=O)(=O)c2ccc(CN3C(=O)c4cccc5cccc(c45)C3=O)cc2)ccc1O | 40.75 |  | 70.75 | 60.3 | 96.1 | 60.3 | Activity (Mus musculus [7]): 74.65% |
| O=C1c2cccc3c(Cl)ccc(c23)C(=O)N1Cc1ccc(S(=O)(=O)N2CCOCC2)cc1 |  | 30.61 |  | 52.63 |  |  | Activity (Mus musculus [9]): inactive |
| O=C1c2cccc3cccc(c23)C(=O)N1Cc1ccc(S(=O)(=O)N2CCCC2)cc1 | 37.45 | 45.57 | 67.37 | 52.26 | 108.45 | 64.25 | Activity (Mus musculus [9]): inactive |
| O=C1C2C3C=CC(O3)C2C(=O)N1c1ccc(S(=O)(=O)N2CCCC2)cc1 (centres undefined) |  |  |  |  |  |  | Activity (Mus musculus [10]): Active; Activity (Mus musculus [11]): 54.8%; Time (Mus musculus [12]): 92.95 s; Activity (Mus musculus [13]): 42.95; Activity (Mus musculus [14]; route intraperitoneal): 28.8%; Activity (Mus musculus [15]): 58.85%; Activity (Mus musculus [16]): 86.74 |
| O=C1c2cccc3c(Cl)ccc(c23)C(=O)N1CCc1ccc(S(=O)(=O)N2CCCC2)cc1 | 42 |  | 82 |  | 86.74 | 56.49 | Activity (Mus musculus [17]): inactive; Activity (Mus musculus [14]): inactive; Activity (Mus musculus [9]): inactive |
| CNCCC(Oc1ccc(C(F)(F)F)cc1)c1ccccc1 (centres undefined) [FLUOXETINE] |  |  |  |  |  |  | Time (Mus musculus [18]): 33.18 s |
| O=C1C2C3C=CC(O3)C2C(=O)N1c1ccc(S(=O)(=O)N/N=C/c2ccc(O)cc2)cc1 (centres undefined) |  |  |  |  |  |  | Activity (Mus musculus [17]): inactive |
| COc1ccc(/C=N/NS(=O)(=O)c2ccc(N3C(=O)C4C5C=CC(C)(O5)C4C3=O)cc2)cc1 (centres undefined) | 40.37 | 41.64 | 90.37 | 58.53 | 92.54 | 58.64 | Activity (Mus musculus [1]): Active |
| CN(C)CCCN1c2ccccc2CCc2ccccc21 [IMIPRAMINE] |  |  | 49.85 |  |  | 57.3 |  |
| O=C1c2cccc3cccc(c23)C(=O)N1Cc1ccc(S(=O)(=O)N2CCOCC2)cc1 | 36.67 | 57.14 | 66 | 60.3 | 98.85 | 64.89 | Activity (Mus musculus [9]): inactive |
| O=C1C2C3C=CC(O3)C2C(=O)N1c1ccc(S(=O)(=O)N/N=C/c2ccc([N+](=O)[O-])cc2)cc1 (centres undefined) | 38.37 | 57.5 | 178.37 | 65.44 | 98.14 | 18.38 | Activity (Mus musculus [1]): Active |
| CC12C=CC(O1)C1C(=O)N(c3ccc(S(=O)(=O)N/N=C/c4ccc(Cl)cc4)cc3)C(=O)C12 (centres undefined) |  |  |  |  |  |  | Activity (Mus musculus [11]): 72.02%; Time (Mus musculus [12]): 61 s; Activity (Mus musculus [13]): 41; Activity (Mus musculus [17]): Active; Activity (Mus musculus [14]; route intraperitoneal): 62.83%; Activity (Mus musculus [19]): 62.87%; Activity (Mus musculus [16]): 98.45 |
| COc1cc(/C=N/NS(=O)(=O)c2ccc(CN3C(=O)c4ccccc4C3=O)cc2)ccc1O |  |  |  |  |  |  | Activity (Mus musculus [20]): 45.37; Activity (Mus musculus [21]): 106.45; Activity (Mus musculus [22]): 63.9%; Activity (Mus musculus [23]): 66.64%; Activity (Mus musculus [24]): 69.21%; Time (Mus musculus [25]): 55.37 s |
| O=C1c2ccccc2C(=O)N1Cc1ccc(S(=O)(=O)N/N=C/c2ccc([N+](=O)[O-])cc2)cc1 |  |  |  |  |  |  | Activity (Mus musculus [11]): 68.52%; Time (Mus musculus [12]): 52.25 s; Activity (Mus musculus [13]): 42.65; Activity (Mus musculus [17]; dose mg/kg 10-60, route intraperitoneal): 68.64%; Activity (Mus musculus [19]): 64.88%; Activity (Mus musculus [16]): 92.54 |
| CC12C=CC(O1)C1C(=O)N(c3ccc(S(=O)(=O)N4CCOCC4)cc3)C(=O)C12 (centres undefined) | 38 | 23.69 | 131 | 28.8 | 101.12 | 36.3 | Activity (Mus musculus [1]): Active |
| CC12C=CC(O1)C1C(=O)N(c3ccc(S(=O)(=O)N/N=C/c4ccc(Cl)c(Cl)c4)cc3)C(=O)C12 (centres undefined) |  |  |  |  |  |  | Activity (Mus musculus [17]): inactive |
| CC12C=CC(O1)C1C(=O)N(c3ccc(S(=O)(=O)N4CCCC4)cc3)C(=O)C12 (centres undefined) | 33 |  | 133 | 85 | 96 | 33.33 | Activity (Mus musculus [7]): 31.17% |
